Test: Toxicity liver stage against HepG2, at 10uM
Assay type: cell-based
Set-up: test concentration 10 uM, cell line HepG2-A16-CD81EGFP
Details: human, HepG2-A16-CD81EGFP cells; read-out: INHIBITION
Outline: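 Uninfected HepG2-A16-CD81EGFP cells, 3 × 10^3 per well, 1536-well, plated on prespotted compound at 10 μM final, parasite-free screening media added to match infected plates; puromycin 10 μM positive, DMSO 0.5% negative; run in parallel with 48 h PbLuc assay at 37 °C, 5% CO2; viability by CellTiter-Glo luminescence, normalized to controls.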

| SMILES | cytotoxicity at 10 µM [%] |
| --- | --- |
| CN(Cc1cccnc1)CC1CN(C(=O)C2CC2)Cc2nccn2C1 (configuration not stated) | -79.8 |
| Cc1nn(C)c2nc(N(Cc3ccncc3)CC3CCCO3)sc12 (configuration not stated) | 9.42 |
| CCC[C@@H]1CN(C(=O)c2cc3ccccc3cc2O)C[C@H]1N(C)C | -10.2 |
| Cc1cnn(CCNCCCOc2ccc3c(c2)OCO3)c1 | -3.6 |
| CCn1nc2c(cc1=O)CN(Cc1nc(-c3ccsc3)no1)CC2 | -17.1 |
| Cc1csc(NC(=O)c2ccc(NC(=O)N3CCOCC3)cc2)n1 | 1.11 |
| Cn1cccc1C(=O)N1CC[C@@H]2[C@@H]1CC(=O)N2CC1CCOCC1 | -2.82 |
| CCN1CCN(C(=O)CCn2cccc2)CC1 | 7.66 |
| O=C(O)c1cccnc1CN1CCOc2ccccc2C1 | 7.66 |
| Cn1nc(C2CCNCC2)c2c(C(=O)NC3CC3)cc(C3CC3)nc21 | 16.2 |
| COCC(=O)NCc1cccnc1-n1cnc2ccccc21 | -2.8 |
| CCOC(=O)c1sc(NC(=O)c2cc(=O)c(OC)c[nH]2)nc1C | -57.1 |
| CCOc1cccc(CNC(=O)NC2CC=CC2)c1OC(F)F | -49.1 |
| O=C(CCN1CCOC1=O)Nc1cnn(-c2ccccc2Cl)c1 | -3.39 |
| Cc1nn(C)c(C)c1C1COCCN1c1ncnc2c(C)cccc12 (configuration not stated) | 6.54 |
| Cc1nn(C)c(N2CCOCC2)c1CNC(C)c1ccco1 (configuration not stated) | -17.6 |
| COC(=O)c1ccc(CCn2cnc(C#N)n2)cc1 | -3.15 |
| COc1cccc(-c2n[nH]cc2C(=O)NC(C)c2n[nH]c(C)n2)c1 (configuration not stated) | -6.26 |
| CC(C)Cn1nnnc1SC(C(=O)NCc1cccnc1)C(C)C (configuration not stated) | -4.05 |
| COCc1nc(CNc2cc(C)on2)cs1 | 4.05 |
| CCCc1noc(CS(=O)(=O)CC(=O)NC(C)CCC)n1 (configuration not stated) | 3.22 |
| c1ncn(CC2CN(Cc3ccc4c(c3)OCCO4)CCO2)n1 (configuration not stated) | -0.282 |
| CN1CC(=O)N(c2cnn(C)c2)CC12CCN(Cc1cccs1)C2 (configuration not stated) | 3.48 |
| CCCS(=O)(=O)N1CCOCC2(CCN(c3ccccn3)C2)C1 (configuration not stated) | 2.42 |

| SMILES | cytotoxicity at 10 µM [%] |
| --- | --- |
| CCNC(=O)C(C)Oc1ccc(N(C)S(C)(=O)=O)cc1 (configuration not stated) | 1.07 |
| CCc1c(C)[nH]c(C(C)(C)N)nc1=O | -11 |
| Cc1ccc(-c2ncc(C(=O)N3CCCC(CCN)C3)c(O)n2)cc1 (configuration not stated) | -7.98 |
| CCNC(=O)N1CCC(NC(=O)NCCc2ccc(C)cc2C)C1 (configuration not stated) | -44.6 |
| N#Cc1cccc(S(=O)(=O)NC(=O)COC2CCCC2)c1 | -4.79 |
| O=c1[nH][nH]cc1-c1ccnc(NCCc2cccc(O)c2)n1 | -7.83 |
| CCCc1n[nH]c(=O)n1Cc1ccccc1F | 2.24 |
| O=C(NCC1CCS(=O)(=O)C1)N(Cc1ccco1)C1CC1 (configuration not stated) | -136 |
| Clc1ccc(CN2CCC(C3CCN(Cc4cccnc4)CC3)C2)cc1 (configuration not stated) | 11.3 |
| O=C(Cc1ccccc1F)NCC1CCN(CCc2ccccc2)C1 (configuration not stated) | -43.5 |
| Cn1ccnc1-c1ccc(NCCC2COc3ccccc3O2)nn1 (configuration not stated) | 9.56 |
| O=C(C1CCOCC1)N1C[C@@H]2CN(Cc3ccsc3)CCO[C@@H]2C1 | -77.5 |
| CCS(=O)(=O)NCCCNCc1c(C)nn(C)c1N(C)C | -9.66 |
| CN(C)C1CCCN(C(=O)NCc2ccccc2-n2cccn2)C1 (configuration not stated) | -4.14 |
| Cc1cc2nc(C(C)C)cc(N(C)CC3CCCN3C)n2n1 (configuration not stated) | 8.49 |
| O=C(NS(=O)(=O)c1ccc2c(c1)CCC2)C1COCCO1 (configuration not stated) | 10.4 |
| CSCC(C)(O)CNc1ccccn1 (configuration not stated) | 8.26 |
| CC(=O)NCCC1CCCCN1S(=O)(=O)c1cccc(C#N)c1 (configuration not stated) | -10.8 |
| OC1(CNCCSCc2ccccc2)CCCNC1 (configuration not stated) | 1.84 |
| COCCOCCSc1nnc(Cc2ccccc2F)o1 | 14.5 |
| O=C(c1cnco1)N1CCC(Cc2cccc3ncccc23)CC1 | 6.79 |
| Cc1[nH]/c(=N\C(=O)c2csc(NCC(C)C)n2)sc1C | 47.4 |
| Cc1noc(CNc2cc3c(cc2Cl)NC(=O)CO3)n1 | 3.07 |
